From PMC7845017 (ACS Central Science, 2021) come the findings set out here.

Common to all, as to test: Broth microdilution MIC
In general terms: In broth dilution the organism is exposed to a series of concentrations in liquid medium.

One assay concerns P. aeruginosa PAO1. It counts as cell-based, Pseudomonas aeruginosa. The following applies: P. aeruginosa PAO1, Müller-Hinton medium, 16–20 h at 37 °C; at least two independent duplicates. An outline of the steps:
(§1)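 MIC reported in μg/mL. Each strain was grown in Müller-Hinton medium and incubated for 16–20 h at 37 °C. Every strain was tested in at least two independent duplicates.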

For the next assay, the system named is A. baumannii ATCC 19606. It counts as cell-based, Acinetobacter baumannii. The following applies: A. baumannii ATCC 19606, Müller-Hinton medium, 16–20 h at 37 °C; at least two independent duplicates. A digest of the protocol:
as §1

For a further assay, the system named is E. coli W3110. It counts as cell-based, Escherichia coli. The following applies: E. coli W3110, Müller-Hinton medium, 16–20 h at 37 °C; at least two independent duplicates. A digest of the protocol: as §1
Another assay concerns K. pneumoniae NCTC418. It counts as cell-based, Klebsiella pneumoniae. The following applies: K. pneumoniae NCTC418, Müller-Hinton medium, 16–20 h at 37 °C; at least two independent duplicates. An outline of the steps:
as §1

Bounds are passed on as bounds.

For the substance ILPWKWPWWPWRR [sr-Indo], the “P. aeruginosa MIC” value in the assay on P. aeruginosa PAO1 is over 64 µg/mL. Moreover, the “A.baumannii MIC” value in the assay on A. baumannii ATCC 19606 turned out to be 8 µg/mL. In addition, the “E. coli MIC” value in the assay on E. coli W3110 worked out at 16 µg/mL. Moreover, the “K. pneumoniae MIC” value in the assay with K. pneumoniae NCTC418 was 16 µg/mL.
As for KYKKALKKLAKLL [rac-SB1], in the assay with P. aeruginosa PAO1, the “P. aeruginosa MIC” value turned out to be 2 µg/mL. Moreover, the “A.baumannii MIC” value with A. baumannii ATCC 19606 is 2 µg/mL. Besides, the “E. coli MIC” value with E. coli W3110 turned out to be 1 µg/mL. Moreover, in the assay with K. pneumoniae NCTC418, the “K. pneumoniae MIC” value is 16 µg/mL.
As to KYKKALKKLAKLL [sr-SB1], in the assay with P. aeruginosa PAO1, the “P. aeruginosa MIC” value was over 64 µg/mL. For the same substance, in the assay with A. baumannii ATCC 19606, the “A.baumannii MIC” value is over 64 µg/mL. Also, the “E. coli MIC” value with E. coli W3110 is 32 µg/mL. In the assay with K. pneumoniae NCTC418, the “K. pneumoniae MIC” value is over 64 µg/mL.
For KYKKALKKLAKLL [sr^1/3-SB1], the “P. aeruginosa MIC” value in the assay on P. aeruginosa PAO1 was over 64 µg/mL. In addition, the “A.baumannii MIC” value in the assay on A. baumannii ATCC 19606 was over 64 µg/mL. Besides, the “E. coli MIC” value in the assay with E. coli W3110 was found to be 16 µg/mL. The “K. pneumoniae MIC” value in the assay on K. pneumoniae NCTC418 is over 64 µg/mL.
On to KYKKALKKLAKLL [sr^3/1-SB1], for which, in the assay on P. aeruginosa PAO1, the “P. aeruginosa MIC” value was over 64 µg/mL. The “A.baumannii MIC” value in the assay with A. baumannii ATCC 19606 is over 64 µg/mL. The “E. coli MIC” value in the assay with E. coli W3110 turned out to be 16 µg/mL. In the assay with K. pneumoniae NCTC418, the “K. pneumoniae MIC” value is over 64 µg/mL.
Regarding VQWRAIRVRVIR [sr-DJK5], the “P. aeruginosa MIC” value in the assay on P. aeruginosa PAO1 was over 64 µg/mL. Also, the “A.baumannii MIC” value with A. baumannii ATCC 19606 is over 64 µg/mL. The “E. coli MIC” value with E. coli W3110 stood at 16 µg/mL. The “K. pneumoniae MIC” value in the assay on K. pneumoniae NCTC418 was over 64 µg/mL.
For the substance polymyxin B [PMB, reference compound], in the assay on P. aeruginosa PAO1, the “P. aeruginosa MIC” value was determined as 0.25 µg/mL. In the assay on A. baumannii ATCC 19606, the “A.baumannii MIC” value is 0.25 µg/mL. In addition, the “E. coli MIC” value with E. coli W3110 was 0.25 µg/mL. In addition, in the assay with K. pneumoniae NCTC418, the “K. pneumoniae MIC” value was 0.25 µg/mL.
